Assay results published in ChEMBL document CHEMBL1949525, “Boranophosphate isoster controls P2Y-receptor subtype selectivity and metabolic stability of dinucleoside polyphosphate analogues” (J Med Chem, 2012).
Active and inactive are the calls of the source. No cut-off for these calls is given here.

Columns and labels:
[1] = test system: e-NPP1; assay: (§1) Stability of the compound assessed as human e-NPP1-mediated hydrolysis at pH 8.5 after 20 mins by HPLC analysis; assay type: ADME; settings: human, human e-NPP1 enzyme, pH 8.5; read-out: Drug degradation
Outline: (§2)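 Human NPP1 preparation preincubated 3 min at 37 °C in 1 mM CaCl2, 200 mM NaCl, 10 mM KCl, 100 mM Tris, pH 8.5. Started with 0.2 mM dinucleotide solution (added volume) and stopped after 20 min in ice-cold perchloric acid. Neutralised with KOH, then NMP formation followed by HPLC. Percent substrate hydrolysed is the mean of two experiments run in triplicate.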

[2] = as §1; assay type: ADME; settings: buffer, pH 8.5, 20 min; outline: as §2
[3] = Chemical stability of the compound at pH mimicking gastric juice acidity; assay type: physicochemical; settings: simulated gi fluid
[4] = Chemical stability of the compound at physiological conditions; assay type: physicochemical
[5] = target: P2Y purinoceptor 1 (Meleagris gallopavo) (UniProt P49652); assay: (§3) Agonist activity at turkey P2Y purinoceptor 1 expressed in human 1321N1 cells assessed as increase in intracellular calcium concentration by spectrofluorimetry; assay type: functional, cell-based
P2Y purinoceptor 1 (Meleagris gallopavo), sequence (P49652 whole entry): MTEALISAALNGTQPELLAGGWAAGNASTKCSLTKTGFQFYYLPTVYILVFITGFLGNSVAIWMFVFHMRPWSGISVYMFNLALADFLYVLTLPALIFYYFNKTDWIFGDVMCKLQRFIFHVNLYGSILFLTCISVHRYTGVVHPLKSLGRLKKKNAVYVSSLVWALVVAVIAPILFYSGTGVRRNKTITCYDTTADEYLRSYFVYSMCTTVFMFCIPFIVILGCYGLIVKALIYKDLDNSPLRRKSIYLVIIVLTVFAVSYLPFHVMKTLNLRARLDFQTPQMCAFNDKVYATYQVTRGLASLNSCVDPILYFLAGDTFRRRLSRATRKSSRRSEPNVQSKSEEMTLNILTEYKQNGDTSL

[6] = target: T1, P2Y purinoceptor 2 (Homo sapiens, UniProt P41231); assay: Agonist activity at human P2Y purinoceptor 2 expressed in human 1321N1 cells assessed as increase in intracellular calcium concentration by spectrofluorimetry; assay type: functional, cell-based
T1 sequence (P41231 whole entry): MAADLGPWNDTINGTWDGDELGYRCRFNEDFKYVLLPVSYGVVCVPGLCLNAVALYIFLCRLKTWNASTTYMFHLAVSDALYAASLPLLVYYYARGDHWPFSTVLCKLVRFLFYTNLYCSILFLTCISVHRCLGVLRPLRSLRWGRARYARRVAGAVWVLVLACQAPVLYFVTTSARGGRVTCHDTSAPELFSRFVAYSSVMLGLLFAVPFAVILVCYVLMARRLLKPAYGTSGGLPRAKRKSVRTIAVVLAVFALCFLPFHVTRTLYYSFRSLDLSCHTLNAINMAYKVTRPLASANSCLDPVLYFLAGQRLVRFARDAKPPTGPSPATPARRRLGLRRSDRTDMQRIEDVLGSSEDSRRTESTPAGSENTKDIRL

[7] = target: P2Y purinoceptor 1 (Meleagris gallopavo, UniProt P49652); assay: as §3; assay type: functional, cell-based; settings: read-out: EC50
P2Y purinoceptor 1, sequence (P49652 whole entry): as the sequence (P49652 whole entry) above

[8] = target: T2, P2Y purinoceptor 4 (Homo sapiens, UniProt P51582); assay: Agonist activity at human P2Y purinoceptor 4 expressed in human 1321N1 cells assessed as increase in intracellular calcium concentration by spectrofluorimetry; assay type: functional, cell-based; settings: 1321-n1
T2 sequence (P51582 whole entry): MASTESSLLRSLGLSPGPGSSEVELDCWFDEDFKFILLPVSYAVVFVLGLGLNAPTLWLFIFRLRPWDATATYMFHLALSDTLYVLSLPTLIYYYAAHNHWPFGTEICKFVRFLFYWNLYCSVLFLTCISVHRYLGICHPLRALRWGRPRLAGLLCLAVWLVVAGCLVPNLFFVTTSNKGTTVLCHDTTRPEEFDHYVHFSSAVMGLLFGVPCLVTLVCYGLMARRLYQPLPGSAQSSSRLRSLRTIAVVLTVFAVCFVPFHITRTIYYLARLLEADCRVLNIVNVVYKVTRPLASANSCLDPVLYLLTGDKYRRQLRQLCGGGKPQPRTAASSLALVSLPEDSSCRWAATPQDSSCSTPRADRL
Outline: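 1321N1 astrocytoma cells (no endogenous P2Y receptors) stably expressing hP2Y4, grown in DMEM with 5% FBS, penicillin/streptomycin and 500 μg/mL G-418. Fura-2-loaded cell suspensions; compounds applied at various concentrations, 37 °C, 10 mM Hepes-buffered saline pH 7.4 with 1 mM CaCl2/MgCl2. Peak [Ca2+]i rise by dual-excitation fluorometry gives EC50; UTP reference agonist; three experiments on separate days.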

[9] = target: P2Y purinoceptor 6 (Rattus norvegicus, UniProt Q63371); assay: Agonist activity at rat P2Y purinoceptor 6 expressed in human 1321N1 cells assessed as increase in intracellular calcium concentration by spectrofluorimetry; assay type: functional, cell-based
P2Y purinoceptor 6, sequence (Q63371 whole entry): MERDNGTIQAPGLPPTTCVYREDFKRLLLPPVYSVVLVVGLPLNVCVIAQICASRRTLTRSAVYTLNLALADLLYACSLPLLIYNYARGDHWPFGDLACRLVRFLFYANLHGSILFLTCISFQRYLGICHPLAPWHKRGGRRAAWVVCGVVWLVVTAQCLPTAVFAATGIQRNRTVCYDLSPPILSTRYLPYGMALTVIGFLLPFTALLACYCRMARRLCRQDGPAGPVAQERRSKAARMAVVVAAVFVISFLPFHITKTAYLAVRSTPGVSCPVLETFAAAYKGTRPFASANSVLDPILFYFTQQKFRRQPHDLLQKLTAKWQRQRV
Outline: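 1321N1 astrocytoma cells lacking endogenous P2Y receptors, stably transfected with turkey P2Y1, human P2Y2, human P2Y4 or rat P2Y6, grown in DMEM with 5% FBS, penicillin/streptomycin and 500 µg/mL G-418. Fura-2-loaded cell suspensions were exposed at 37 °C in 10 mM Hepes-buffered saline, pH 7.4, with 1 mM CaCl2 and 1 mM MgCl2. Peak [Ca2+]i rise by dual-excitation spectrofluorometry across concentrations; EC50 from curve fits; three experiments on separate days per subtype.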

[10] = target: P2Y purinoceptor 1 (Meleagris gallopavo) (UniProt P49652); assay: Antagonist activity at turkey P2Y purinoceptor 1 expressed in human 1321N1 cells assessed as inhibition of 2-Sme-ADP-induced increase in intracellular calcium concentration by spectrofluorimetry; assay type: functional, cell-based
Outline: (§4)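 Fura-2-loaded 1321N1 transfectants (turkey P2Y1, human P2Y2/P2Y4, rat P2Y6) in Hepes-buffered saline, pH 7.4, at 37 °C. Analogues were tested against equimolar reference agonist: 2-MeS-ADP for P2Y1, UTP for P2Y2/4, UDP for P2Y6. Blockade of the [Ca2+]i rise was followed by dual-excitation spectrofluorometry.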

[11] = target: T1, P2Y purinoceptor 2; assay: Antagonist activity at human P2Y purinoceptor 2 expressed in human 1321N1 cells assessed as inhibition of UTP-induced increase in intracellular calcium concentration by spectrofluorimetry; assay type: functional, cell-based; outline: as §4
[12] = target: T2, P2Y purinoceptor 4; assay: Antagonist activity at human P2Y purinoceptor 4 expressed in human 1321N1 cells assessed as inhibition of UTP-induced increase in intracellular calcium concentration by spectrofluorimetry; assay type: functional, cell-based; outline: as §4
[13] = target: P2Y purinoceptor 6 (Rattus norvegicus) (UniProt Q63371); assay: Antagonist activity at rat P2Y purinoceptor 6 expressed in human 1321N1 cells assessed as inhibition of UDP-induced increase in intracellular calcium concentration by spectrofluorimetry; assay type: functional, cell-based; outline: as §4
P2Y purinoceptor 6 (Rattus norvegicus), sequence (Q63371 whole entry): as above

[14] = target: P2Y purinoceptor 1 (Meleagris gallopavo) (UniProt P49652); assay: Agonist activity at turkey P2Y purinoceptor 1 expressed in human 1321N1 cells assessed as increase in intracellular calcium concentration at 100 uM by spectrofluorimetry; assay type: functional, cell-based
[15] = target: T1, P2Y purinoceptor 2; assay: Agonist activity at human P2Y purinoceptor 2 expressed in human 1321N1 cells assessed as increase in intracellular calcium concentration at 100 uM by spectrofluorimetry; assay type: functional, cell-based

Nc1ncnc2c1ncn2[C@@H]1O[C@H](COP(=O)(O)OP(=O)(O)OP(=O)(O)OP(=O)(O)OC[C@H]2O[C@@H](n3ccc(=O)[nH]c3=O)[C@H](O)[C@@H]2O)[C@@H](O)[C@H]1O
metabolised at 20 min [1]: 18%

BP(=O)(OP(=O)(O)OC[C@H]1O[C@@H](n2ccc(=O)[nH]c2=O)[C@H](O)[C@@H]1O)OP(=O)(O)OC[C@H]1O[C@@H](n2ccc(=O)[nH]c2=O)[C@H](O)[C@@H]1O.CCCCN(CCCC)CCCC.CCCCN(CCCC)CCCC.CCCCN(CCCC)CCCC
Stability [2]: Stable
Stability [3]: Stable
Stability [4]: Stable
Activity [5]: inactive
Activity [6]: inactive

BP(=O)(OP(=O)(O)OP(=O)(O)OC[C@H]1O[C@@H](n2cnc3c(N)ncnc32)[C@H](O)[C@@H]1O)OP(=O)(O)OP(=O)(O)OC[C@H]1O[C@@H](n2cnc3c(N)ncnc32)[C@H](O)[C@@H]1O.CCCCN(CCCC)CCCC.CCCCN(CCCC)CCCC.CCCCN(CCCC)CCCC.CCCCN(CCCC)CCCC.CCCCN(CCCC)CCCC
Stability [2]: Unstable
Stability [3]: Stable
Stability [4]: Stable
Activity [5]: Active
Activity [6]: inactive

BP(=O)(OP(=O)(O)OP(=O)(O)OC[C@H]1O[C@@H](n2ccc(=O)[nH]c2=O)[C@H](O)[C@@H]1O)OP(=O)(O)OP(=O)(O)OC[C@H]1O[C@@H](n2ccc(=O)[nH]c2=O)[C@H](O)[C@@H]1O.CCCCN(CCCC)CCCC.CCCCN(CCCC)CCCC.CCCCN(CCCC)CCCC.CCCCN(CCCC)CCCC.CCCCN(CCCC)CCCC
Stability [2]: Stable
Stability [3]: Stable
Stability [4]: Stable
Activity [5]: inactive
Activity [6]: inactive

O=c1ccn([C@@H]2O[C@H](COP(=O)(O)OP(=O)(O)OP(=O)(O)OC[C@H]3O[C@@H](n4ccc(=O)[nH]c4=O)[C@H](O)[C@@H]3O)[C@@H](O)[C@H]2O)c(=O)[nH]1
metabolised at 20 min [1]: 21%

Nc1ncnc2c1ncn2[C@@H]1O[C@H](COP(=O)(O)OP(=O)(O)OP(=O)(O)OC[C@H]2O[C@@H](n3cnc4c(N)ncnc43)[C@H](O)[C@@H]2O)[C@@H](O)[C@H]1O
metabolised at 20 min [1]: 22%

BP(=O)(OP(=O)(O)OC[C@H]1O[C@@H](n2cnc3c(N)ncnc32)[C@H](O)[C@@H]1O)OP(=O)(O)OP(=O)(O)OC[C@H]1O[C@@H](n2cnc3c(N)ncnc32)[C@H](O)[C@@H]1O.CCCCN(CCCC)CCCC.CCCCN(CCCC)CCCC.CCCCN(CCCC)CCCC.CCCCN(CCCC)CCCC (stereo in doubt; 6A)
metabolised at 20 min [1]: 1.6%
EC50 [7]: 3000 nM
EC50 ([6]; 1321-n1): Not Active
EC50 [8]: Not Active

BP(=O)(OP(=O)(O)OC[C@H]1O[C@@H](n2ccc(=O)[nH]c2=O)[C@H](O)[C@@H]1O)OP(=O)(O)OP(=O)(O)OC[C@H]1O[C@@H](n2ccc(=O)[nH]c2=O)[C@H](O)[C@@H]1O.CCCCN(CCCC)CCCC.CCCCN(CCCC)CCCC.CCCCN(CCCC)CCCC.CCCCN(CCCC)CCCC (stereo in doubt; 7A)
metabolised at 20 min [1]: 3%
EC50 [8]: Not Active
EC50 ([9]; read-out: EC50): 1930 nM

BP(=O)(OP(=O)(O)OC[C@H]1O[C@@H](n2ccc(=O)[nH]c2=O)[C@H](O)[C@@H]1O)OP(=O)(O)OP(=O)(O)OC[C@H]1O[C@@H](n2ccc(=O)[nH]c2=O)[C@H](O)[C@@H]1O.CCCCN(CCCC)CCCC.CCCCN(CCCC)CCCC.CCCCN(CCCC)CCCC.CCCCN(CCCC)CCCC (stereo in doubt; 7B)
Activity [10]: inactive
Activity [11]: inactive
Activity [12]: inactive
Activity [13]: inactive
Activity [14]: Active

BP(=O)(OP(=O)(O)OC[C@H]1O[C@@H](n2cnc3c(N)ncnc32)[C@H](O)[C@@H]1O)OP(=O)(O)OP(=O)(O)OC[C@H]1O[C@@H](n2ccc(=O)[nH]c2=O)[C@H](O)[C@@H]1O.CCCCN(CCCC)CCCC.CCCCN(CCCC)CCCC.CCCCN(CCCC)CCCC.CCCCN(CCCC)CCCC (stereo in doubt; 8A) [listing 1 of 2 here]
metabolised at 20 min [1]: 1.5%
EC50 ([6]; 1321-n1): Not Active
EC50 [8]: Not Active
EC50 ([9]; read-out: EC50): 1290 nM

BP(=O)(OP(=O)(O)OC[C@H]1O[C@@H](n2cnc3c(N)ncnc32)[C@H](O)[C@@H]1O)OP(=O)(O)OP(=O)(O)OC[C@H]1O[C@@H](n2ccc(=O)[nH]c2=O)[C@H](O)[C@@H]1O.CCCCN(CCCC)CCCC.CCCCN(CCCC)CCCC.CCCCN(CCCC)CCCC.CCCCN(CCCC)CCCC (stereo in doubt; 8A) [listing 2 of 2 here]
Activity [10]: inactive
Activity [11]: inactive
Activity [12]: inactive
Activity [13]: inactive
Activity [14]: Active

BP(=O)(OP(=O)(O)OC[C@H]1O[C@@H](n2ccc(=O)[nH]c2=O)[C@H](O)[C@@H]1O)OP(=O)(O)OP(=O)(O)OC[C@H]1O[C@@H](n2cnc3c(N)ncnc32)[C@H](O)[C@@H]1O.CCCCN(CCCC)CCCC.CCCCN(CCCC)CCCC.CCCCN(CCCC)CCCC.CCCCN(CCCC)CCCC (stereo in doubt; 9A) [listing 1 of 2 here]
metabolised at 20 min [1]: 3%
EC50 [7]: 500 nM
EC50 [8]: Not Active
EC50 ([9]; read-out: EC50): 20900 nM

BP(=O)(OP(=O)(O)OC[C@H]1O[C@@H](n2ccc(=O)[nH]c2=O)[C@H](O)[C@@H]1O)OP(=O)(O)OP(=O)(O)OC[C@H]1O[C@@H](n2cnc3c(N)ncnc32)[C@H](O)[C@@H]1O.CCCCN(CCCC)CCCC.CCCCN(CCCC)CCCC.CCCCN(CCCC)CCCC.CCCCN(CCCC)CCCC (stereo in doubt; 9A) [listing 2 of 2 here]
Activity [10]: inactive
Activity [11]: inactive
Activity [12]: inactive
Activity [13]: inactive
Activity [15]: Active

BP(=O)(OC[C@H]1O[C@@H](n2ccc(=O)[nH]c2=O)[C@H](O)[C@@H]1O)OP(=O)(O)OP(=O)(O)OC[C@H]1O[C@@H](n2ccc(=O)[nH]c2=O)[C@H](O)[C@@H]1O.CCCCN(CCCC)CCCC.CCCCN(CCCC)CCCC.CCCCN(CCCC)CCCC (stereo in doubt; 11B)
Activity [10]: inactive
Activity [11]: inactive
Activity [12]: inactive
Activity [13]: inactive
Activity [14]: Active

BP(=O)(OC[C@H]1O[C@@H](n2cnc3c(N)ncnc32)[C@H](O)[C@@H]1O)OP(=O)(O)OP(=O)(O)OP(=O)(O)OC[C@H]1O[C@@H](n2cnc3c(N)ncnc32)[C@H](O)[C@@H]1O.CCCCN(CCCC)CCCC.CCCCN(CCCC)CCCC.CCCCN(CCCC)CCCC.CCCCN(CCCC)CCCC (stereo in doubt; 12A)
Drug degradation ([2]; 20 min): 2.5%
EC50 [7]: 1480 nM
EC50 ([6]; read-out: EC50): 25900 nM
EC50 [8]: Not Active
EC50 ([9]; 1321-n1): Not Active

BP(=O)(OC[C@H]1O[C@@H](n2ccc(=O)[nH]c2=O)[C@H](O)[C@@H]1O)OP(=O)(O)OP(=O)(O)OP(=O)(O)OC[C@H]1O[C@@H](n2ccc(=O)[nH]c2=O)[C@H](O)[C@@H]1O.CCCCN(CCCC)CCCC.CCCCN(CCCC)CCCC.CCCCN(CCCC)CCCC.CCCCN(CCCC)CCCC (stereo in doubt; 13B)
Activity [10]: inactive
Activity [11]: inactive
Activity [12]: inactive
Activity [13]: inactive
Activity [14]: Active

Nc1ncnc2c1ncn2[C@@H]1O[C@H](COP(=O)(O)OP(=O)(O)OP(=O)(O)OP(=O)(O)OC[C@H]2O[C@@H](n3cnc4c(N)ncnc43)[C@H](O)[C@@H]2O)[C@@H](O)[C@H]1O [DIADENOSINE TETRAPHOSPHATE]
metabolised at 20 min [1]: 17%
